GRIN3A LBD mod: modulators (binders) of human NR3A ligand-binding domain. NR3A LBD differential scanning fluorimetry, Tm shift; 0% = protein alone, 100% = glycine-bound protein. 2.5% of 340,000 active. Tm shift relative to glycine control, % at 25 µM;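 active = melting temperature shift of at least 10% of the positive control shift, at one fixed dose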
FID counter: fluorescent intercalator displacement, NS3 helicase counter-screen; DNA fluorescent intercalator displacement, fluorescence; inhibition, % at 7.9 µM; AID 1845; 0.17% of 290,000 active; in the data active = inhibition above about 37%;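 note: 0% = vehicle and 100% = reference compound; higher means more ethidium bromide displaced from hairpin DNA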
EBNA-1 inhibitor: blocks EBNA-1 binding to DNA; EBNA-1 DNA binding, fluorescence polarization; inhibition, % at 14.8 µM; 0.34% of 300,000 active; in the data active = inhibition above about 28%
FGF22 binding: FGF22 (human) thermal shift binding; Q9HCT0; 1.5% of 340,000 active; AID 651658; recombinant FGF22 thermal shift, SYPRO orange fluorescence; percent of sucrose octasulfate shift, DMSO zero; activity (Tm shift, normalised), % at 9.99 µM;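 active = mean Tm shift, scaled 0 neutral to 100 positive control, at about 1.3% or above, every replicate too, limit read from the data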
Target sequence (Q9HCT0 whole entry, looked up): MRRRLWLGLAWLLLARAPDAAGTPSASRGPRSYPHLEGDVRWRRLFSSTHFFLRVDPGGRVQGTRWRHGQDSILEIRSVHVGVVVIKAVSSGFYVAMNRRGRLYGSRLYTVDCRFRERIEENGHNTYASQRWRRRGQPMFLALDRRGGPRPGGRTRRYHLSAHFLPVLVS
ZTA counter: ZTA (EBV) inhibition in EBNA-1 counter-screen; P03206; AID 2234; inhibition, % at 11 µM; ZTA-DNA binding, fluorescence polarization; 0.15% of 320,000 active; in the data active = inhibition above about 33%
Target sequence (P03206 whole entry, looked up): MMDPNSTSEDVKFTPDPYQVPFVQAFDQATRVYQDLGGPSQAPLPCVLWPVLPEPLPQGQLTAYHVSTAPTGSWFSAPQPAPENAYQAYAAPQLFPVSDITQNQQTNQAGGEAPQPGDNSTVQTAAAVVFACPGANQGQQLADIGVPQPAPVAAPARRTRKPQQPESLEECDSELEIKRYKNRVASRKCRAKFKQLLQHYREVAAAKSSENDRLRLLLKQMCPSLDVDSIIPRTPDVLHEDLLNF
NS3 helicase inh: blocks Hepatitis C virus NS3 helicase unwinding. NS3 helicase DNA unwinding, Cy5 molecular beacon fluorescence. inhibition, % at 10.9 µM. 0.56% of 290,000 active;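 active = inhibition above the mean of all tested compounds plus 3 SD, set per campaign, cut at about 35% in these data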;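 note: 0% = DMSO wells and 100% = thioflavine S control wells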
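assay system = NS3 helicase fragment of HCV | buffer or medium = MOPS pH 6.5, MgCl2, DTT, Tween20, BSA | timing = 60 min unwinding reaction at 25 °C after ATP addition | signal = Cy5 beacon fluorescence read at start and 1 h | read-out basis = % inhibition of unwinding | control set = low DMSO, high thioflavine S at 110 µM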
* marks the source's active call; other numbers are inactive results; nt = no result given. Only some compounds are listed: those with a hit (about 3.6% of all), similar ones and a draw of the others.

SMILES	GRIN3A LBD mod	FID counter	EBNA-1 inhibitor	FGF22 binding	ZTA counter	NS3 helicase inh
O=C(/C=C\c1ccccc1)Nc1ccc(NC(=O)c2ccco2)cc1	25*	-14	8	1.5*	7	-6
C[C@H](NC(=O)C[C@H]1C=C[C@H](NC(=O)Cc2ccccn2)[C@@H](CO)O1)c1ccccc1	nt	nt	nt	0	nt	nt
CCCc1c(C(=O)N/N=C(\C)c2ccc(CC(C)C)cc2)nnn1-c1nonc1N	nt	nt	nt	44*	nt	nt
Cc1cc(C(=O)CN2C(=O)NC3(CCC(C)CC3)C2=O)c(C)n1C (stereo not given)	-2	-2	-5	43*	-3	-5
COC(=O)C[C@@H]1CC[C@H]2[C@H](COc3ccc(NC(=O)Nc4ccc(C#N)cc4)cc3C(=O)N2C)O1	nt	nt	nt	0	nt	nt
CN(C)S(=O)(=O)N1CCN(C(=O)c2ccccc2)CC1	0	-1	-2	nt	-15	-6
Cn1c(C(=O)NCCCN2CCN(c3ccccc3F)CC2)cc2c(=O)[nH]c3ccccc3c21	17*	11	-3	nt	-10	-20
NC(=O)c1sc2nc(-c3ccccc3)ccc2c1N	-1	-11	-4	0	-10	2
C[C@@H]1CN([C@H](C)CO)C(=O)c2cc(NS(=O)(=O)c3ccc(Cl)cc3)ccc2O[C@@H]1CN(C)Cc1ccc(C(=O)O)cc1	nt	nt	nt	0	nt	nt
CCOC(=O)CSc1ncnc2c(C(=O)OCC)c3n(c12)CCC3	-2	-22	-1	43*	1	7
CNC[C@@H]1Oc2ncc(Br)cc2C(=O)N([C@@H](C)CO)C[C@@H]1C	nt	nt	nt	0	nt	nt
Cc1noc(C)c1S(=O)(=O)N(C)C[C@@H]1Oc2ccc(NC(=O)CCN3CCOCC3)cc2CC(=O)N([C@@H](C)CO)C[C@@H]1C	nt	nt	nt	0	nt	nt
COc1ccc(CC(C)N2CCN(Cc3ccccc3)CC2)cc1OC (stereo not given)	-1	38*	-6	nt	-4	-70
CCCn1nc2cc(C(=O)NCc3ccc(OC(F)(F)F)cc3)ccc2c1OCC	-30	-16	-3	43*	9	-6
CN(C)CCCNC(=O)C[C@@H]1CC[C@H]2[C@H](COc3ccc(NC(=O)c4ccc5c(c4)OCO5)cc3C(=O)N2C)O1	nt	nt	nt	0	nt	nt
COc1ccccc1N/N=C/c1ccc2c(c1)OCO2	-17	-1	1	44*	8	-13
CN1[C@@H]2c3ccc(-c4ccc(F)cc4)c(=O)n3C[C@@H]2[C@@H](CO)[C@@H]1C(=O)Nc1ccccc1	nt	nt	nt	0	nt	nt
C[C@@H]1CN([C@H](C)CO)C(=O)c2cc(NS(=O)(=O)c3ccccc3)ccc2O[C@@H](C)CCCCO[C@@H]1CN(C)C(=O)Cc1ccccc1	nt	nt	nt	0	nt	nt
CCN(CC)CCn1nc2c3c(cccc3c1=O)-c1ccccc1-2	-1	40*	-3	0	-15	19
C[C@H]1CN([C@@H](C)CO)C(=O)Cc2cc(NC(=O)Nc3ccccc3)ccc2O[C@@H]1CN(C)S(=O)(=O)c1ccc(F)cc1	nt	nt	nt	0	nt	nt
O=C(O)c1ccccc1N/N=C/c1c(Sc2nnnn2-c2ccccc2)nc2ccccn2c1=O	12*	-4	11	0	1	-1
Fc1cccc(C2NN=C(c3ccccc3)S2)c1 (stereo not given)	34*	-4	10	44*	7	25
CC1=NN2C(=N)/C(=C\c3cc(C)n(-c4ccc(C)cc4)c3C)C(=O)N=C2S1	22*	-19	0	0	-2	9
Cc1ccc(-c2cc(-c3cccc(F)c3)n[nH]2)c(O)c1	17*	-5	-7	nt	22	-11
COc1ccc(CN(C)C[C@@H]2OCCCC[C@@H](C)Oc3ccc(NS(=O)(=O)c4cn(C)cn4)cc3C(=O)N([C@H](C)CO)C[C@@H]2C)cc1	nt	nt	nt	1	nt	nt
CO[C@@H]1CN(C)C(=O)c2cc(NC(=O)C3CCC3)ccc2OC[C@H](C)N(Cc2ccncc2)C[C@H]1C	nt	nt	nt	0	nt	nt
C=CCNc1nc(Cl)nc(Nc2ccc([N+](=O)[O-])cc2)n1	0	2	-3	44*	14	7
C[C@@H]1CN([C@H](C)CO)C(=O)c2cc(-c3ccccc3)cnc2O[C@@H]1CN(C)C(=O)c1cccnc1	nt	nt	nt	0	nt	nt
O=C(CCl)Nc1cccc(Oc2ccccc2)c1	-2	0	-14	43*	8	-2

Source: PubChem BioAssay
